Source: ChEMBL document CHEMBL1208778, “Synthesis and anti-cancer activity of chalcone linked imidazolones” (2010)
Activity calls are given as the source filed them. No cut-off for these calls is given here.

Tests used:
Type in all cases: functional
[1] = Growth inhibition of human RPMI8266 cells
Summary of the method: (§1)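 Five-dose testing was run within the NCI (Bethesda) in vitro Anticancer Screen Program on a panel of 53 human tumour cell lines from nine cancer types. Growth inhibition is reported as GI50.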

[2] = test system: K562; test: Growth inhibition of human K562 cells; summary of the method: as §1
[3] = test system: A549; test: Growth inhibition of human A549 cells; summary of the method: as §1
[4] = test system: EKVX; test: Growth inhibition of human EKVX cells; summary of the method: as §1
[5] = test system: HOP-62; test: Growth inhibition of human HOP62 cells; summary of the method: as §1
[6] = test system: NCI-H226; test: Growth inhibition of human NCI-H226 cells; summary of the method: as §1
[7] = test system: NCI-H23; test: Growth inhibition of human NCI-H23 cells; summary of the method: as §1
[8] = test system: NCI-H322M; test: Growth inhibition of human NCI-H322M cells; summary of the method: as §1
[9] = test system: NCI-H460; test: Growth inhibition of human NCI-H460 cells; summary of the method: as §1
[10] = test system: NCI-H522; test: Growth inhibition of human NCI-H522 cells; summary of the method: as §1
[11] = test system: COLO 205; test: Growth inhibition of human COLO205 cells; summary of the method: as §1
[12] = test system: HCC 2998; test: Growth inhibition of human HCC2998 cells; summary of the method: as §1
[13] = test system: HCT-116; test: Growth inhibition of human HCT116 cells; summary of the method: as §1
[14] = test system: HCT-15; test: Growth inhibition of human HCT15 cells; summary of the method: as §1
[15] = test system: HT-29; test: Growth inhibition of human HT-29 cells; summary of the method: as §1
[16] = test system: KM12; test: Growth inhibition of human KM12 cells; summary of the method: as §1
[17] = test system: SW-620; test: Growth inhibition of human SW620 cells
Summary of the method: (§2)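 Compounds that passed a preliminary screen were tested at five doses in the NCI (Bethesda) in vitro Anticancer Screen Program against a 53-line human tumour panel spanning leukemia, lung, colon, CNS, melanoma, ovarian, renal, prostate and breast. Growth inhibition is reported as GI50.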

[18] = test system: SF-268; test: Growth inhibition of human SF268 cells; summary of the method: as §1
[19] = test system: SF-295; test: Growth inhibition of human SF295 cells; summary of the method: as §1
[20] = test system: SF-539; test: Growth inhibition of human SF539 cells; summary of the method: as §1
[21] = test system: SNB-19; test: Growth inhibition of human SNB19 cells; summary of the method: as §2
[22] = test system: SNB-75; test: Growth inhibition of human SNB75 cells; summary of the method: as §2
[23] = test system: U-251; test: Growth inhibition of human U251 cells; summary of the method: as §2
[24] = test system: A498; test: Growth inhibition of human A498 cells; summary of the method: as §1
[25] = test system: 786-0; test: Growth inhibition of human 786-0 cells; summary of the method: as §1
[26] = test system: ACHN; test: Growth inhibition of human ACHN cells; summary of the method: as §1
[27] = test system: CAKI-1; test: Growth inhibition of human Caki1 cells; summary of the method: as §1
[28] = test system: RXF 393; test: Growth inhibition of human RXF393 cells; summary of the method: as §1
[29] = test system: SN12C; test: Growth inhibition of human SN12C cells; summary of the method: as §2
[30] = test system: TK-10; test: Growth inhibition of human TK10 cells; summary of the method: as §2
[31] = test system: UO-31; test: Growth inhibition of human UO31 cells; summary of the method: as §2
[32] = test system: PC-3; test: Growth inhibition of human PC3 cells; summary of the method: as §1
[33] = test system: OVCAR-3; test: Growth inhibition of human OVCAR-3 cells; summary of the method: as §1
[34] = test system: OVCAR-4; test: Growth inhibition of human OVCAR4 cells; summary of the method: as §1
[35] = test system: OVCAR-5; test: Growth inhibition of human OVCAR5 cells; summary of the method: as §1
[36] = test system: OVCAR-8; test: Growth inhibition of human OVCAR8 cells; summary of the method: as §1
[37] = test system: NCI/ADR-RES; test: Growth inhibition of human NCI/ADR-RES cells; summary of the method: as §1
[38] = test system: SK-OV-3; test: Growth inhibition of human SKOV3 cells; summary of the method: as §2
[39] = test system: MCF7; test: Growth inhibition of human MCF7 cells; summary of the method: as §1
[40] = test system: MDA-MB-231; test: Growth inhibition of human MDA-MB-231 cells; summary of the method: as §1
[41] = test system: Hs-578T; test: Growth inhibition of human Hs 578T cells; summary of the method: as §1
[42] = test system: BT-549; test: Growth inhibition of human BT549 cells; summary of the method: as §1
[43] = test system: T47D; test: Growth inhibition of human T47D cells; summary of the method: as §2
[44] = test system: LOX IMVI; test: Growth inhibition of human LOXIMVI cells; summary of the method: as §1
[45] = test system: Malme-3M; test: Growth inhibition of human MALME-3M cells; summary of the method: as §1
[46] = test system: M14; test: Growth inhibition of human M14 cells; summary of the method: as §1
[47] = test system: MDA-MB-435; test: Growth inhibition of human MDA-MB-435 cells; summary of the method: as §1
[48] = test system: SK-MEL-2; test: Growth inhibition of human SK-MEL-2 cells; summary of the method: as §1
[49] = test system: SK-MEL-28; test: Growth inhibition of human SK-MEL-28 cells; summary of the method: as §1
[50] = test system: SK-MEL-5; test: Growth inhibition of human SK-MEL-5 cells; summary of the method: as §1
[51] = test system: UACC-257; test: Growth inhibition of human UACC257 cells; summary of the method: as §2
[52] = test system: UACC-62; test: Growth inhibition of human UACC62 cells; summary of the method: as §2
[53] = test system: MCF7; test: Cell cycle arrest in human MCF7 cells assessed as accumulation at G0 phase at 10 uM after 24 hrs by FACS analysis
Summary of the method: (§3)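 MCF-7 breast carcinoma cells were exposed to 10 µM test compound for 24 h, with DMSO as the vehicle control. Cell-cycle distribution was read by FACS as the percentage of cells in G0, G1, S and G2/M.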

[54] = test system: MCF7; test: Cell cycle arrest in human MCF7 cells assessed as accumulation at G1 phase at 10 uM after 24 hrs by FACS analysis; summary of the method: as §3
[55] = test system: MCF7; test: Cell cycle arrest in human MCF7 cells assessed as accumulation at S phase at 10 uM after 24 hrs by FACS analysis; summary of the method: as §3
[56] = test system: MCF7; test: Cell cycle arrest in human MCF7 cells assessed as accumulation at G2/M phase at 10 uM after 24 hrs by FACS analysis; summary of the method: as §3
[57] = test system: MCF7; test: Cell cycle arrest in human MCF7 cells assessed as accumulation at G0 phase at 30 uM after 24 hrs by FACS analysis
Summary of the method: (§4)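 MCF-7 cells were treated at 30 µM for 24 h alongside a DMSO control. Fractions in G0, G1, S and G2/M phases were measured by FACS, and values are means of three experiments.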

[58] = test system: MCF7; test: Cell cycle arrest in human MCF7 cells assessed as accumulation at G1 phase at 30 uM after 24 hrs by FACS analysis; summary of the method: as §4
[59] = test system: MCF7; test: Cell cycle arrest in human MCF7 cells assessed as accumulation at S phase at 30 uM after 24 hrs by FACS analysis; summary of the method: as §4
[60] = test system: MCF7; test: Cell cycle arrest in human MCF7 cells assessed as accumulation at G2/M phase at 30 uM after 24 hrs by FACS analysis; summary of the method: as §4

GI50 [2]: 590 nM | GI50 [3]: 3.03 µM | GI50 [6]: 14.4 µM | GI50 [7]: 2000 nM | GI50 [8]: 3.61 µM | GI50 [9]: 1730 nM | GI50 [10]: 1050 nM | GI50 [11]: 1520 nM | GI50 [12]: 1920 nM | GI50 [13]: 740 nM | GI50 [14]: 1890 nM | GI50 [15]: 1700 nM | GI50 [17]: 1030 nM | GI50 [23]: 1230 nM | GI50 [25]: 1590 nM | GI50 [26]: 1740 nM | GI50 [32]: 2630 nM | GI50 [33]: 1480 nM | GI50 [34]: 3.77 µM | GI50 [35]: 4.38 µM | GI50 [36]: 2320 nM | GI50 [38]: 5.12 µM | GI50 [39]: 470 nM | GI50 [40]: 4.19 µM | GI50 [42]: 1520 nM | GI50 [43]: 3.08 µM | GI50 [47]: 2110 nM | GI50 [48]: 3.02 µM | GI50 [49]: 1610 nM | GI50 [50]: 2760 nM
SMILES: COc1cc(/C=C/C(=O)c2cccc(-n3cc(-c4cc(OC)c(OC)c(OC)c4)[nH]c3=O)c2)cc(OC)c1OC
GI50 [1]: 230 nM | GI50 [4]: 9.47 µM | GI50 [5]: 3.08 µM | GI50 [16]: 1120 nM | GI50 [18]: 2200 nM | GI50 [19]: 4.96 µM | GI50 [20]: 3.12 µM | GI50 [21]: 4.07 µM | GI50 [22]: 5.13 µM | GI50 [24]: 20.3 µM | GI50 [27]: 2890 nM | GI50 [28]: 1620 nM | GI50 [29]: 2750 nM | GI50 [30]: 3000 nM | GI50 [31]: 960 nM | GI50 [37]: 2100 nM | GI50 [41]: inactive | GI50 [44]: 1230 nM | GI50 [45]: 1800 nM | GI50 [46]: 2120 nM | GI50 [51]: 2220 nM | GI50 [52]: 1870 nM | Activity [53]: 3.63% | Activity [54]: 47.6% | Activity [55]: 25.65% | Activity [56]: 23.12% | Activity [57]: 39.7% | Activity [58]: 42.7% | Activity [59]: 7.85% | Activity [60]: 9.75%
